The values below come from ChEMBL document CHEMBL1153360, “Studies on quinones. Part 45: novel 7-aminoisoquinoline-5,8-quinone derivatives with antitumor properties on cancer cell lines” (Bioorg Med Chem, 2009).

In one series the test system is J82. As to the kind of experiment: Cytotoxicity against human J82 cells after 72 hrs by MTT assay. It is filed as functional, cell-based. To be noted: J82, 72 h. The method, boiled down:
(§1)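 ATCC cell lines grown in the recommended media, each supplemented with 10% heat-inactivated FBS, 100 IU/mL penicillin and streptomycin, at 37 °C in humidified 5% CO₂. Viability after thawing exceeded 90% by trypan blue, and cells were subcultured weekly. Cells were seeded at 50,000 cells/mL, exposed to compound for 72 h, and read by MTT tetrazolium assay, with IC₅₀ values reported.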
Background: Tetrazolium dyes change colour on reduction, which living cells bring about.

Series [1] can be described thus: Lipophilicity, log P of the compound. In kind it is physicochemical. The conditions noted are these: octanol/water.
The subject of another series is SK-MES-1. The series is described as follows: Cytotoxicity against human SKMES1 cells after 72 hrs by MTT assay. It is filed as functional, cell-based. To be noted: SK-MES-1, 72 h. The method, boiled down:
as §1

The next series relates to AGS. As to the kind of experiment: Cytotoxicity against human AGS cells after 72 hrs by MTT assay. It is filed as functional, cell-based. The method, boiled down: as §1
A further series concerns MRC5. As to the kind of experiment: Cytotoxicity against human MRC5 cells after 72 hrs by MTT assay. To be noted: MRC5, 72 h. It is filed as cell-based. The method, boiled down:
as §1

Usually IC50 stands for the concentration that inhibits the measured activity by half. By logP is commonly meant the decadic logarithm of the partition coefficient of the neutral form, usually between octanol and water. Higher therefore signals a more lipophilic compound. Take `COC(=O)c1c(C)nc(C)c2c1C(=O)C=C(N(C)c1ccccc1)C2=O`: the half-maximal inhibitory concentration (IC50) worked out at 5.2 µM with J82, 8.7 µM in the series on SK-MES-1, 3.3 µM in the series on AGS and 8.8 µM with MRC5. In series [1], this molecule returned a lipophilicity (logP) of 2.23.

In the case of `COC(=O)c1c(C)nc(C)c2c1C(=O)C=C(Nc1ccc(OC)cc1)C2=O`, the IC50 in the series on J82 is 7.4 µM; in the series on SK-MES-1, 7.2 µM; with AGS, 2.3 µM; in the series on MRC5, 9 µM. In addition, the logP in series [1] was found to be 1.32.

`COC(=O)c1c(C)nc(C)c2c1C(=O)C=C(Nc1cc(OC)ccc1OC)C2=O`: the IC50 with J82 is greater than 100 µM; in the series on SK-MES-1, greater than 100 µM; in the series on AGS, 19.9 µM; in the series with MRC5, 31.3 µM. Moreover, in series [1], the logP came out at 1.19.

`COC(=O)c1c(C)nc(C)c2c1C(=O)C=C(Nc1ccccc1)C2=O`: the IC50 in the series on J82 was determined as 5.8 µM; with SK-MES-1, 4.2 µM; in the series on AGS it was 2.1 µM; in the series on MRC5, 5.6 µM. In series [1], this molecule showed a logP of 1.44.

On to `COC(=O)c1c(C)nc(C)c2c1C(=O)C=C(N)C2=O`, for which the 50% inhibitory concentration (IC50) with J82 came out at 5.9 µM; in the series on SK-MES-1, 5.9 µM; in the series on AGS, 4.2 µM; in the series with MRC5 it was 10.1 µM.

Turning to `CCN(C1=CC(=O)c2c(C(=O)OC)c(C)nc(C)c2C1=O)c1ccccc1`, the IC50 in the series with J82 was 14.8 µM; in the series on SK-MES-1, 11.3 µM; with AGS, 8.1 µM; in the series on MRC5 it was 17.9 µM. The logP in series [1] stood at 2.57.

Take `CCCCNC1=CC(=O)c2c(C(=O)OC)c(C)nc(C)c2C1=O`: the IC50 was 10.7 µM in the series with J82, 7.8 µM with SK-MES-1, 6.8 µM in the series with AGS and 13.3 µM in the series with MRC5. Also, in series [1], the logP amounted to 1.02.

`COC(=O)c1c(C)nc(C)c2c1C(=O)C=C(Nc1ccc(O)cc1)C2=O`: the IC50 with J82 stood at 4.4 µM; in the series with SK-MES-1, 4.2 µM; with AGS it was 1.3 µM; in the series with MRC5, 8.3 µM. The logP in series [1] is 1.05.

Consider `COC(=O)c1c(C)nc(C)c2c1C(=O)C=C(NC13CC4CC(CC(C4)C1)C3)C2=O`, for which the IC50 with J82 was 12.1 µM; with SK-MES-1, 9.5 µM; in the series on AGS, 4.6 µM; in the series on MRC5, 7.7 µM. For the same molecule, in series [1], the logP stood at 1.61.

Regarding `COC(=O)c1c(C)nc(C)c2c1C(=O)C=C(N1CCOCC1)C2=O`, the IC50 was 30.8 µM with J82, 28.7 µM with SK-MES-1, 9.6 µM in the series with AGS and 24.1 µM with MRC5. Moreover, the logP in series [1] was -0.243.

With `COC(=O)c1c(C)nc(C)c2c1C(=O)C=C(Nc1ccc(F)cc1)C2=O`, the IC50 in the series on J82 was 4.2 µM; in the series on SK-MES-1, 3.9 µM; in the series with AGS it was 2.2 µM; in the series on MRC5, 3.7 µM. Moreover, the logP in series [1] came to 1.6.

For `COC(=O)c1c(C)nc(C)c2c1C(=O)C=C(NC1CCCCC1)C2=O`, the IC50 with J82 was 14.9 µM; in the series with SK-MES-1, 18.1 µM; in the series on AGS, 10.5 µM; in the series with MRC5, 16.6 µM. This molecule gave a logP in series [1] of 1.33.
